Measurements reported in ChEMBL document CHEMBL1122008, “Lipophilic 5'-(alkyl phosphate) esters of 1-beta-D-arabinofuranosylcytosine and its N4-acyl and 2,2'-anhydro-3'-O-acyl derivatives as potential prodrugs” (1982).

Experiments:
Assay type in all cases: functional
Mus musculus [1] = assay: Antitumor activity against L1210 leukemia in mice (Percent increase in life span.) at the dose of 250 mg/kg
Summary of the method: (§1)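 Male B6D2F1J mice, groups of 5–9, inoculated ip with 10^5 L1210 cells on day 0. Dosing starts day 1 on a qd×5 or q4d(2,6) schedule. Vehicles are sterile water, pH 7.4 0.05 M potassium phosphate buffer, or 0.4% Tween 80/0.5% CMC/0.9% benzyl alcohol/0.9% saline. %ILS = (T/C − 1)×100 from median survival. Weights taken days 1 and 7.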

Mus musculus [2] = assay: Antitumor activity against L1210 leukemia in mice (Average weight per mouse on day 1.) at the dose of 200 mg/kg
Summary of the method: (§2)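 Male B6D2F1J mice (5–9 per group) received 10^5 L1210 cells i.p. on day 0 and drug from day 1, given qd×5 or q4d(2,6). Vehicles were sterile water, 0.05 M potassium phosphate pH 7.4, or 0.4% Tween 80/0.5% CMC/0.9% benzyl alcohol/0.9% saline. Read-out is average body weight per mouse (g) on day 1.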

Mus musculus [3] = assay: Antitumor activity against L1210 leukemia in mice (Average weight per mouse on day 1.) at the dose of 250 mg/kg; summary of the method: as §2
Mus musculus [4] = assay: Antitumor activity against L1210/ara-C leukemia in mice (Average weight per mouse on day 1.) at the dose of 250 mg/kg
Summary of the method: (§3)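 Male B6D2F1J mice, groups of 5–9, inoculated ip with 10^5 L1210/ara-C cells on day 0. Dosing began day 1 on a qd×5 or q4d(2,6) schedule. Ara-C was given in sterile water, the n-butyl phosphate ester in 0.05 M pH 7.4 potassium phosphate buffer, and others as suspensions in 0.4% Tween 80/0.5% CMC/0.9% benzyl alcohol/0.9% saline. Mice were weighed on days 1 and 7; 7-day change given in g and %.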

Mus musculus [5] = assay: Antitumor activity against L1210/ara-C leukemia in mice (Average weight per mouse on day 1.) at the dose of 500 mg/kg; summary of the method: as §3
Mus musculus [6] = assay: Antitumor activity against L1210 leukemia in mice (Percent increase in life span.) at the dose of 1000 mg/kg; summary of the method: as §1
Mus musculus [7] = assay: Antitumor activity against L1210 leukemia in mice (Percent increase in life span.) at the dose of 200 mg/kg; summary of the method: as §1
Mus musculus [8] = assay: Antitumor activity against L1210 leukemia in mice (Percent increase in life span.) at the dose of 500 mg/kg; summary of the method: as §1
Mus musculus [9] = assay: Antitumor activity against L1210 leukemia in mice (Percent increase in life span.) at the dose of 50 mg/kg; summary of the method: as §1
Mus musculus [10] = assay: Antitumor activity against L1210/ara-C leukemia in mice (Percent increase in life span.) at the dose of 100 mg/kg
Summary of the method: (§4)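 Same protocol as the L1210 assay, but with 10^5 kinase-deficient L1210/ara-C cells inoculated ip into male B6D2F1J mice (groups of 5–9) on day 0. Treatment begins day 1, qd×5 or q4d(2,6). %ILS = (T/C − 1)×100 using median survival times of treated and control groups. Body weight recorded days 1 and 7.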

Mus musculus [11] = assay: Antitumor activity against L1210 leukemia in mice (Average 7-day weight change (%)) at the dose of 200 mg/kg
Summary of the method: (§5)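 Male B6D2F1J mice, groups of five to nine, inoculated ip with 10^5 L1210 cells on day 0. Drug treatment started day 1 on qd×5 or q4d(2,6) schedule. Vehicles: ara-C in sterile water; the n-butyl phosphate ester in 0.05 M pH 7.4 potassium phosphate buffer; others as suspensions in 0.4% Tween 80/0.5% low-density CMC/0.9% benzyl alcohol/0.9% saline. Mice weighed days 1 and 7; 7-day weight change given as g/mouse and %.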

Mus musculus [12] = assay: Antitumor activity against L1210/ara-C leukemia in mice (Percent increase in life span.) at the dose of 200 mg/kg; summary of the method: as §4
Mus musculus [13] = assay: Antitumor activity against L1210/ara-C leukemia in mice (Percent increase in life span.) at the dose of 250 mg/kg; summary of the method: as §4
Mus musculus [14] = assay: Antitumor activity against L1210/ara-C leukemia in mice (Percent increase in life span.) at the dose of 500 mg/kg; summary of the method: as §4
Mus musculus [15] = assay: Antitumor activity against L1210 leukemia in mice (Average 7-day weight change) at the dose of 200 mg/kg; summary of the method: as §5
Mus musculus [16] = assay: Antitumor activity against L1210 leukemia in mice (Average 7-day weight change) at the dose of 250 mg/kg; summary of the method: as §5
Mus musculus [17] = assay: Antitumor activity against L1210 leukemia in mice (Average 7-day weight change (%)) at the dose of 1000 mg/kg; summary of the method: as §5
Mus musculus [18] = assay: Antitumor activity against L1210 leukemia in mice (Average 7-day weight change) at the dose of 1000 mg/kg; summary of the method: as §5
Mus musculus [19] = assay: Antitumor activity against L1210/ara-C leukemia in mice (Average 7-day weight change) at the dose of 200 mg/kg
Summary of the method: (§6)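 Male B6D2F1J mice (5–9 per group) were given 10^5 L1210/ara-C cells i.p. on day 0, with treatment from day 1 on qd×5 or q4d(2,6). Vehicles were sterile water, pH 7.4 0.05 M phosphate buffer, or a Tween 80/CMC/benzyl alcohol saline suspension. Weights were taken on days 1 and 7; change is expressed in g/mouse and as a percentage.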

Mus musculus [20] = assay: Antitumor activity against L1210/ara-C leukemia in mice (Average 7-day weight change) at the dose of 250 mg/kg; summary of the method: as §6
Mus musculus [21] = assay: Antitumor activity against L1210/ara-C leukemia in mice (Average 7-day weight change) at the dose of 500 mg/kg; summary of the method: as §3
Mus musculus [22] = assay: Antitumor activity against L1210/ara-C leukemia in mice (Average 7-day weight change) at the dose of 50 mg/kg; summary of the method: as §3
Mus musculus [23] = assay: Antitumor activity against L1210 leukemia in mice (Average 7-day weight change) at the dose of 500 mg/kg; summary of the method: as §5
Mus musculus [24] = assay: Antitumor activity against L1210 leukemia in mice (Average 7-day weight change) at the dose of 50 mg/kg; summary of the method: as §5
Mus musculus [25] = assay: Antitumor activity against L1210/ara-C leukemia in mice (Average 7-day weight change (%)) at the dose of 1000 mg/kg; summary of the method: as §6
Mus musculus [26] = assay: Antitumor activity against L1210/ara-C leukemia in mice (Average 7-day weight change (%)) at the dose of 100 mg/kg; summary of the method: as §6
Mus musculus [27] = assay: Antitumor activity against L1210/ara-C leukemia in mice (Average 7-day weight change (%)) at the dose of 200 mg/kg; summary of the method: as §6
Mus musculus [28] = assay: Antitumor activity against L1210/ara-C leukemia in mice (Average 7-day weight change (%)) at the dose of 250 mg/kg; summary of the method: as §6
Mus musculus [29] = assay: Antitumor activity against L1210/ara-C leukemia in mice (Average 7-day weight change (%)) at the dose of 500 mg/kg; summary of the method: as §6
Mus musculus [30] = assay: Antitumor activity against L1210/ara-C leukemia in mice (Average 7-day weight change) at the dose of 100 mg/kg; summary of the method: as §6
Mus musculus [31] = assay: Antitumor activity against L1210 leukemia in mice (Average weight per mouse on day 1.) at the dose of 50 mg/kg; summary of the method: as §2
Mus musculus [32] = assay: Antitumor activity against L1210 leukemia in mice (Average 7-day weight change (%)) at the dose of 50 mg/kg; summary of the method: as §5

Nc1ccn([C@@H]2O[C@H](CO)[C@@H](O)[C@@H]2O)c(=O)n1 [CYTARABINE] gave an ILS at 250 mg/kg (Mus musculus [1]) of 62%, an Average weight (Mus musculus [2]) of 22.6 g mouse-1 and an Average weight (Mus musculus [3]) of 21.4 g mouse-1. The Average weight (Mus musculus [4]) was 19.4 g mouse-1, the Average weight (Mus musculus [5]) was 20.2 g mouse-1 and the ILS at 1000 mg/kg (Mus musculus [6]) was 87%. For the same molecule, the ILS at 200 mg/kg (Mus musculus [7]) was 112%, the ILS at 500 mg/kg (Mus musculus [8]) was 62% and the ILS at 50 mg/kg (Mus musculus [9]) was 75%. It also gave an ILS at 100 mg/kg (Mus musculus [10]) of -13%, a Weight change (Mus musculus [11]) of -7% and an ILS at 200 mg/kg (Mus musculus [12]) of -13%. For the same molecule, the ILS at 250 mg/kg (Mus musculus [13]) was 12%, the ILS at 500 mg/kg (Mus musculus [14]) was 12% and the Weight change (Mus musculus [15]) was -1.6 g mouse-1. For the same molecule, the Weight change (Mus musculus [16]) was 1.4 g mouse-1, the Weight change (Mus musculus [17]) was 3% and the Weight change (Mus musculus [18]) was 0.8 g mouse-1. The Weight change (Mus musculus [19]) was -3.1 g mouse-1, the Weight change (Mus musculus [20]) was 4 g mouse-1 and the Weight change (Mus musculus [21]) was 3.8 g mouse-1. It also gave a Weight change (Mus musculus [22]) of 0.8 g mouse-1, a Weight change (Mus musculus [23]) of 0.4 g mouse-1 and a Weight change (Mus musculus [24]) of 0.2 g mouse-1. It also gave a Weight change (Mus musculus [25]) of 11%, a Weight change (Mus musculus [26]) of -4% and a Weight change (Mus musculus [27]) of -14%. It also gave a Weight change (Mus musculus [28]) of 20%, a Weight change (Mus musculus [29]) of 19% and a Weight change (Mus musculus [30]) of -1.1 g mouse-1. The Average weight (Mus musculus [31]) was 24 g mouse-1 and the Weight change (Mus musculus [32]) was 0%.
